Measurements from different studies.
Lines come from different studies, so protocols differ.
Target: Histamine H1 receptor (HRH1, Homo sapiens, UniProt P35367)

SMILES | test | conditions | measurement | result
Cc1c(N2CCNCC2)nc2ccc(Br)cc2c1C(=O)NC[C@H](CCC(=O)O)c1ccccc1Cl | ligand displacement | 10 µM | inhibition | 17.5%
COc1ccc(C(=O)NCc2cc(C(C)C)no2)cc1OC1CCN(C)CC1 | ligand displacement, radioligand | 10 µM | inhibition | 37%
CCN(CC)CCCC[C@H](NC(=O)[C@H](CC(C)C)NC(=O)[C@H](C)NC(=O)[C@H](Cc1ccccc1)NC(=O)c1ccc(C(C)(C)C)cc1)C(=O)N[C@@H](CO)C(=O)OC | ligand displacement, radioligand | 10 µM | inhibition | -6%
c1ccc(C(NCCNC(c2ccccc2)c2ccccc2)c2ccccc2)cc1 | cell-free assay | 10 µM | inhibition | 81%
COCc1c(-c2cc3cc(C)cc(OC)c3s2)c2c(N)ncnn2c1CN1CCNC(=O)C1 | ligand displacement, radioligand | 10 µM | inhibition | 26%
CC(C)N1CCC[C@H]1CNC(=O)c1cn(C2CCCC2)c(=O)c2c1c1ccccc1n2C | ligand displacement, radioligand | 10 µM | inhibition | 22%
N#CC1(c2ccccn2)CCN(Cc2cc(C(=O)O)c(=O)n3ccccc23)CC1 | cell-free assay | 10 µM | inhibition | 28.4%
C[C@H](C(=O)N[C@H]1COc2ccccc2[C@@H]1S(C)(=O)=O)c1ccc(F)cc1 | cell-free assay | 10 µM | inhibition | -5%
CN1CCC(C(c2ccccc2)c2ccccc2)CC1 | binding |  | kon | 3.33e+06 M⁻¹ s⁻¹
CC(Cc1ccccc1)NCCn1cnc2c1c(=O)n(C)c(=O)n2C (stereo not shown) | ligand displacement, radioligand | 10 µM | inhibition | 12%
Nc1ncc(-c2nc(N3CCOCC3)nc(N3CCOCC3)n2)c(C(F)F)n1 | cell-free assay, radioligand | 10 µM | remaining signal | 99.1%
Clc1ccc2c(C3CCN(CCc4c[nH]c5ccccc45)CC3)c[nH]c2c1 | ligand displacement, radioligand | 10 µM | inhibition | 100%
COc1ccc(S(=O)(=O)N2CCCCC2)cc1C | ligand displacement, radioligand | 10 µM | inhibition | < 30%
